Drawing on ChEMBL document CHEMBL1150332, “Total synthesis of phenanthroindolizidine alkaloids (+/-)-antofine, (+/-)-deoxypergularinine, and their dehydro congeners and evaluation of their cytotoxic activity” (Bioorg Med Chem, 2008), this text covers Activity and EC50 for ten compounds.

Values after ≈ are worked out from the molar mass of the structure shown. Active and inactive are the calls of the source. The calls are words filed in the database; no cut-off is given here.

Format in all cases: functional, cell-based
One assay concerns A549. The experiment in a line: Cytotoxicity against human A549 cells after 72 hrs by sulforhodamine B assay. The following applies: for EC50: A549, 72 h. Put shortly:
(§1)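 SRB assay following NCI procedure; 72 h continuous exposure. Cells grown at 37 °C, 5% CO2, humidified, in RPMI-1640 with 25 mM HEPES, 2% (w/v) sodium bicarbonate, 10% (v/v) FBS, 100 µg/mL kanamycin. Compounds from DMSO stocks, final DMSO ≤1% (v/v). EC50 (µg/mL, 50% cell-number reduction) interpolated from dose-response; triplicate tests; doxorubicin positive control.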

A further assay concerns MCF7. Put plainly: Cytotoxicity against human MCF7 cells after 72 hrs by sulforhodamine B assay. The following applies: for EC50: MCF7, 72 h. A digest of the protocol:
as §1

The next assay relates to KB. The experiment in a line: Cytotoxicity against human KB cells after 72 hrs by sulforhodamine B assay. A digest of the protocol:
as §1
Background: The SRB assay estimates cell density from bound dye.

Assay [1] is described as follows: Cytotoxicity against human KB-VIN cells after 72 hrs by sulforhodamine B assay. The following applies: KBVIN. A digest of the protocol:
as §1

In the case of `COc1ccc2cc(/C=C/C(=O)O)c3cc(OC)c(OC)cc3c2c1`, the result with A549, in the assay with MCF7 and in the assay on KB was inactive. For the same compound, the EC50 (as a rule, the concentration needed to bring the measured effect to its halfway point) in assay [1] was determined as 14.7 µg/mL (≈ 43.5 µM).
As for `COc1ccc2c(c1)c1cc(OC)c(OC)cc1c1cc[nH]c(=O)c21`, the outcome in the assay on A549, in the assay on MCF7 and in the assay on KB was inactive. The same compound registered an EC50 in assay [1] of 7.39 µg/mL (≈ 22 µM).
As for `COc1ccc2cc(/C=C/C(=O)N=[N+]=[N-])c3cc(OC)c(OC)cc3c2c1`, the outcome in the assay on A549 was inactive. The EC50 with MCF7 came to 8.29 µg/mL (≈ 22.8 µM); in the assay with KB, 13.5 µg/mL (≈ 37.2 µM); in assay [1], 9.36 µg/mL (≈ 25.8 µM).
Take `COc1ccc2c3c(c4cc(OC)c(OC)cc4c2c1)C(=O)N1CCCC1C3` (stereo not given): the EC50 amounted to 1.15 µg/mL (≈ 3.05 µM) in the assay with A549, 2.14 µg/mL (≈ 5.67 µM) in the assay on MCF7, 1.39 µg/mL (≈ 3.68 µM) in the assay with KB and 1.16 µg/mL (≈ 3.07 µM) in assay [1].
For `COc1ccc2c3c(c4cc(OC)c(OC)cc4c2c1)CC1CCCN1C3` (racemic) [(+/-)-ANTOFINE], in that order: 0.00016 µg/mL (≈ 0.00044 µM), 0.0045 µg/mL (≈ 0.0124 µM), 0.00043 µg/mL (≈ 0.00118 µM) and 0.00083 µg/mL (≈ 0.00228 µM).
Consider `COc1ccc2c3c(c4cc(OC)c(OC)cc4c2c1)CN1CCCC1C3` (racemic) [(+/-)-DEOXYTYLOPHORININE], for which the EC50 in the assay on A549 amounted to 0.011 µg/mL (≈ 0.0303 µM); with MCF7 it was 0.043 µg/mL (≈ 0.118 µM); in the assay on KB, 0.023 µg/mL (≈ 0.0633 µM); in assay [1] it was 0.016 µg/mL (≈ 0.044 µM).
The matching figures for `COc1ccc2c(c1)c1cc(OC)c(OC)cc1c1cc3[n+](cc21)CCC3.[Br-]` [DEHYDROANTOFINE BROMIDE]: 0.49 µg/mL, 1.29 µg/mL, 5.37 µg/mL and 5.14 µg/mL.
For `COc1ccc2c(c1)c1cc(OC)c(OC)cc1c1cc3[n+](cc21)CCC3.[Cl-]` [DEHYDROANTOFINE CHLORIDE], the EC50 in the assay with A549 amounted to 0.73 µg/mL; with MCF7 it was 1.72 µg/mL; in the assay with KB it was 0.93 µg/mL; in assay [1], 0.33 µg/mL.
The matching figures for `COc1ccc2c(c1)c1cc(OC)c(OC)cc1c1c[n+]3c(cc21)CCC3.[Br-]` [DEOXYPERGULARININE BROMIDE]: 0.32 µg/mL, 1.18 µg/mL, 0.29 µg/mL and 8.26 µg/mL.
The matching figures for `COc1ccc2c(c1)c1cc(OC)c(OC)cc1c1c[n+]3c(cc21)CCC3.[Cl-]` [DEOXYPERGULARININE CHLORIDE]: 1.06 µg/mL, 1.49 µg/mL, 0.95 µg/mL and 5.66 µg/mL.
